Data reported in ChEMBL document CHEMBL1127486, “Design of cyclic deltorphins and dermenkephalins with a disulfide bridge leads to analogues with high selectivity for delta-opioid receptors” (J Med Chem, 1994).

Key:
[1] = target: Delta-type opioid receptor (Mus musculus, UniProt P32300); assay: In vitro inhibition of electrically induced smooth muscle contractions of mouse vas deferens; assay type: functional, tissue-based
Mu-type opioid receptor [2] = target: Mu-type opioid receptor (Rattus norvegicus, UniProt P33535); assay: Inhibition of [3H]CTOP binding to rat brain homogenate mu-opioid receptor
Method in brief: (§1)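 Whole brain membranes from male Sprague-Dawley rats, preincubated 30 min at 25 °C to remove endogenous opioids. Incubated 180 min at 25 °C with 0.75 nM [3H][p-ClPhe4]DPDPE (δ) or 0.5 nM [3H]CTOP (μ). Buffer was 50 mM Tris-HCl pH 7.4 with BSA, bacitracin, bestatin, captopril and toluenesulfonyl fluoride. Rapid filtration and scintillation counting. Duplicates, ≥3 experiments, nonlinear least-squares fit.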

Mu-type opioid receptor [3] = target: Mu-type opioid receptor (Cavia porcellus, UniProt P97266); assay: In vitro inhibition of electrically evoked contractions in guinea pig ileum longitudinal muscle myenteric plexus; assay type: functional, tissue-based
Method in brief: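 Longitudinal muscle–myenteric plexus strips from male Hartley guinea pigs (150–400 g) in 37 °C Krebs bicarbonate gassed with 95% O2/5% CO2. Transmural stimulation at 0.1 Hz, 0.4-ms pulses, supramaximal voltage. Bestatin, bacitracin and captopril added 3 min before cumulative peptide doses. Inhibition compares contraction height 3 min post-dose with the 1-min pre-dose mean.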

[4] = target: Delta-type opioid receptor (Rattus norvegicus, UniProt P33533); assay: Inhibition of [3H][p-Cl-Phe-][…] binding to rat brain homogenate delta-opioid receptor; method in brief: as §1
[5] = Selectivity ratio against guinea pig ileum and mouse vas deferens contractions; assay type: functional
[6] = target: Delta-type opioid receptor (Mus musculus) (UniProt P32300); assay: In vitro percentage inhibition of electrically induced smooth muscle contractions of mouse vas deferens after the administration at 6000 nM; assay type: functional
Method in brief: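 Vasa deferentia from male ICR mice (25–30 g) in 37 °C magnesium-free Krebs bicarbonate gassed with 95% O2/5% CO2. Transmural stimulation at 0.1 Hz, 2.0-ms pulses, supramaximal voltage. Peptidase inhibitors (bestatin, bacitracin, captopril) given 3 min before peptide. Percent inhibition is the 1-min pre-dose mean contraction height against height 3 min after peptide. Run in duplicate, repeated two or three times.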

Sequence of Delta-type opioid receptor (Rattus norvegicus, UniProt P33533) (P33533 whole entry): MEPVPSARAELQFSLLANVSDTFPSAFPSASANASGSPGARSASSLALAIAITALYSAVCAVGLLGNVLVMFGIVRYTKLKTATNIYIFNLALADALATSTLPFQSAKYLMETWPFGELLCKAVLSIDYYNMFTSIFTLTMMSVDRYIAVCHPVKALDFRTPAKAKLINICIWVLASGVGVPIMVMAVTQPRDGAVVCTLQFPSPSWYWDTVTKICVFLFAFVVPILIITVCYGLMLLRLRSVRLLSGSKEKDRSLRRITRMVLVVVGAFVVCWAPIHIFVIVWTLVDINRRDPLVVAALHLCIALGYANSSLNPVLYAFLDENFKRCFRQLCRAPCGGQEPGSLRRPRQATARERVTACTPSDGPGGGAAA
Sequence of Delta-type opioid receptor (Mus musculus, UniProt P32300) (P32300 whole entry): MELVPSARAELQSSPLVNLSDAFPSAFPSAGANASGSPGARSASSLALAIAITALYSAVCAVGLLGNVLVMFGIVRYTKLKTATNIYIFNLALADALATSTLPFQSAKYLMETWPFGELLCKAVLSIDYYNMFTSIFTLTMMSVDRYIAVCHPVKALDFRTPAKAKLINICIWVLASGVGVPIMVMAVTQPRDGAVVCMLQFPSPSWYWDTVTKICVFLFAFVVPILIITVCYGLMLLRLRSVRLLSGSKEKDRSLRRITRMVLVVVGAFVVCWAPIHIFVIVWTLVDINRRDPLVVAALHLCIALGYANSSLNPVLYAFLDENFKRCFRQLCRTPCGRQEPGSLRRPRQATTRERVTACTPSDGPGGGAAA
Sequence of Mu-type opioid receptor (Cavia porcellus, UniProt P97266) (P97266 whole entry): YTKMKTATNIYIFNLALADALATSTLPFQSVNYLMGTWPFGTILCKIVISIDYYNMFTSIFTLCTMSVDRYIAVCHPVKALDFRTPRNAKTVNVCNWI
Sequence of Mu-type opioid receptor (Rattus norvegicus, UniProt P33535) (P33535 whole entry): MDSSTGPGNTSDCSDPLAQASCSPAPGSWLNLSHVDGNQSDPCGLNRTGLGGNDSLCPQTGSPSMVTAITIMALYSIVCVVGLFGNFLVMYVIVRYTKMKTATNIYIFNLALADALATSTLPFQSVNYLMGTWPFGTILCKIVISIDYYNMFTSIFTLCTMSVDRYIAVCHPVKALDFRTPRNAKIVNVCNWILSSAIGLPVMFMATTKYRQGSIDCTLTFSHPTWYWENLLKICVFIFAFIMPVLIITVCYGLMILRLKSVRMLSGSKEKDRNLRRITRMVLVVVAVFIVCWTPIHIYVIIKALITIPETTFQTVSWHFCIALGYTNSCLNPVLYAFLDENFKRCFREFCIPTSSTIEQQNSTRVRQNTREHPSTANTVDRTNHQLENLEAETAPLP
Sequence of Delta-type opioid receptor (Mus musculus) (P32300 whole entry): as the sequence (P32300 whole entry) above

Question: Which results are given for CC(C)[C@H](NC(=O)[C@@H]1NC(=O)[C@H](CC(=O)O)NC(=O)[C@H](Cc2ccccc2)NC(=O)[C@H](NC(=O)[C@@H](N)Cc2ccc(O)cc2)C(C)(C)SSC1(C)C)C(=O)NCC(N)=O [listing 1 of 2 here]?
Answer: IC50 [1]: 920 nM; IC50 (Mu-type opioid receptor [2]): 1200 nM; IC50 (Mu-type opioid receptor [3]): 5500 nM; IC50 [4]: 210 nM

Question: Which Selectivity [5] does the source give for CC(C)[C@H](NC(=O)[C@@H]1NC(=O)[C@H](CC(=O)O)NC(=O)[C@H](Cc2ccccc2)NC(=O)[C@H](NC(=O)[C@@H](N)Cc2ccc(O)cc2)C(C)(C)SSC1(C)C)C(=O)NCC(N)=O [listing 2 of 2 here] here?
Answer: The Selectivity was 6.

Question: With CC(C)[C@H](NC(=O)[C@H]1NC(=O)[C@H](CC(=O)O)NC(=O)[C@H](Cc2ccccc2)NC(=O)[C@H](NC(=O)[C@@H](N)Cc2ccc(O)cc2)CSSC1(C)C)C(=O)NCC(N)=O [listing 1 of 2 here] as the molecule, how does the IC50 [1] read?
Answer: Its IC50 is 0.25 nM.

Question: What about the IC50 (Mu-type opioid receptor [2]) of the same molecule?
Answer: The IC50 was 3760 nM.

Question: And the IC50 (Mu-type opioid receptor [3])?
Answer: Its IC50 is 1100 nM.

Question: What about the IC50 [4] of the same molecule?
Answer: The IC50 was 2.2 nM.

Question: For CC(C)[C@H](NC(=O)[C@H]1NC(=O)[C@H](CC(=O)O)NC(=O)[C@H](Cc2ccccc2)NC(=O)[C@H](NC(=O)[C@@H](N)Cc2ccc(O)cc2)CSSC1(C)C)C(=O)NCC(N)=O [listing 2 of 2 here], which Selectivity [5] is on record?
Answer: The Selectivity was 4400.

Question: What does the source list for CC(C)[C@H](NC(=O)[C@H]1NC(=O)[C@H](CC(=O)O)NC(=O)[C@H](Cc2ccccc2)NC(=O)[C@H](NC(=O)[C@@H](N)Cc2ccc(O)cc2)C(C)(C)SSC1(C)C)C(=O)NCC(N)=O [listing 1 of 2 here]?
Answer: IC50 [1]: 6.3 nM; IC50 (Mu-type opioid receptor [2]): 26000 nM; IC50 (Mu-type opioid receptor [3]): 68000 nM; IC50 [4]: 3.7 nM

Question: With CC(C)[C@H](NC(=O)[C@H]1NC(=O)[C@H](CC(=O)O)NC(=O)[C@H](Cc2ccccc2)NC(=O)[C@H](NC(=O)[C@@H](N)Cc2ccc(O)cc2)C(C)(C)SSC1(C)C)C(=O)NCC(N)=O [listing 2 of 2 here] as the molecule, how does the Selectivity [5] read?
Answer: The Selectivity was 11000.

Question: For CC(C)[C@H](NC(=O)[C@@H]1CSSC[C@@H](NC(=O)[C@@H](N)Cc2ccc(O)cc2)C(=O)N[C@@H](Cc2ccccc2)C(=O)N[C@@H](CC(=O)O)C(=O)N1)C(=O)NCC(N)=O, which Selectivity [5] is on record?
Answer: Its Selectivity is 13.

Question: Which Selectivity [5] does the source give for CC(C)C(NC(=O)[C@H]1NC(=O)[C@H](CCC(=O)O)NC(=O)C(Cc2ccccc2)NC(=O)[C@H](NC(=O)[C@@H](N)Cc2ccc(O)cc2)C(C)(C)SSC1(C)C)C(=O)NCC(N)=O (single isomer, unassigned) here?
Answer: Its Selectivity is 3200.

Question: And the IC50 [1]?
Answer: Its IC50 is 2.24 nM.

Question: What about the IC50 (Mu-type opioid receptor [2]) of the same molecule?
Answer: The IC50 was 4900 nM.

Question: And the IC50 (Mu-type opioid receptor [3])?
Answer: The IC50 was 7100 nM.

Question: What about the IC50 [4] of the same molecule?
Answer: The IC50 was 5.7 nM.

Question: For CCCC[C@H](NC(=O)[C@H]1NC(=O)[C@H](Cc2c[nH]cn2)NC(=O)C(Cc2ccccc2)NC(=O)[C@H](NC(=O)[C@@H](N)Cc2ccc(O)cc2)C(C)(C)SSC1(C)C)C(=O)N[C@@H](CC(=O)O)C(=O)O (single isomer, unassigned), which inhibition [6] is on record?
Answer: The inhibition was 43.5%.

Question: What about the Selectivity [5] of the same molecule?
Answer: Its Selectivity is under 1.5.

Question: And the IC50 (Mu-type opioid receptor [2])?
Answer: Its IC50 is 1900 nM.

Question: What about the IC50 (Mu-type opioid receptor [3]) of the same molecule?
Answer: The IC50 was 4500 nM.

Question: And the IC50 [4]?
Answer: The IC50 was 5.11 nM.

Question: Which results are given for CCCC[C@H](NC(=O)[C@H]1NC(=O)[C@H](CC(=O)O)NC(=O)C(Cc2ccccc2)NC(=O)[C@H](NC(=O)[C@@H](N)Cc2ccc(O)cc2)C(C)(C)SSC1(C)C)C(=O)NCC(N)=O (single isomer, unassigned)?
Answer: Selectivity [5]: 16000; IC50 [1]: 8.8 nM; IC50 (Mu-type opioid receptor [2]): 54600 nM; IC50 (Mu-type opioid receptor [3]): 137000 nM; IC50 [4]: 4.83 nM

Question: With CC(C)C(NC(=O)[C@H]1NC(=O)[C@H](CO)NC(=O)C(Cc2ccccc2)NC(=O)[C@H](NC(=O)[C@@H](N)Cc2ccc(O)cc2)C(C)(C)SSC1(C)C)C(=O)NCC(N)=O (single isomer, unassigned) as the molecule, how does the Selectivity [5] read?
Answer: The Selectivity was 150.

Question: And the IC50 [1]?
Answer: Its IC50 is 91.8 nM.

Question: What about the IC50 (Mu-type opioid receptor [2]) of the same molecule?
Answer: Its IC50 is 3300 nM.

Question: What about the IC50 (Mu-type opioid receptor [3]) of the same molecule?
Answer: Its IC50 is 13500 nM.

Question: And the IC50 [4]?
Answer: Its IC50 is 10 nM.

Question: What does the source list for CCCC[C@H](NC(=O)[C@H]1NC(=O)[C@H](Cc2c[nH]cn2)NC(=O)C(Cc2ccccc2)NC(=O)[C@H](NC(=O)[C@@H](N)Cc2ccc(O)cc2)C(C)(C)SSC1(C)C)C(=O)N[C@@H](CC(=O)O)C(N)=O (single isomer, unassigned)?
Answer: Selectivity [5]: 1700; IC50 [1]: 12.7 nM; IC50 (Mu-type opioid receptor [2]): 10200 nM; IC50 (Mu-type opioid receptor [3]): 22000 nM; IC50 [4]: 3.4 nM

Question: Which IC50 [1] does the source give for CSCCC(NC(=O)[C@H](CC(C)C)NC(=O)[C@H](Cc1c[nH]cn1)NC(=O)[C@H](Cc1ccccc1)NC(=O)C(CCSC)NC(=O)[C@@H](N)Cc1ccc(O)cc1)C(=O)N[C@@H](CC(=O)O)C(N)=O (stereo in doubt) [listing 1 of 2 here] here?
Answer: Its IC50 is 0.28 nM.

Question: And the IC50 (Mu-type opioid receptor [2])?
Answer: The IC50 was 1900 nM.

Question: What about the IC50 (Mu-type opioid receptor [3]) of the same molecule?
Answer: Its IC50 is 3400 nM.

Question: And the IC50 [4]?
Answer: Its IC50 is 0.47 nM.

Question: With CSCCC(NC(=O)[C@H](CC(C)C)NC(=O)[C@H](Cc1c[nH]cn1)NC(=O)[C@H](Cc1ccccc1)NC(=O)C(CCSC)NC(=O)[C@@H](N)Cc1ccc(O)cc1)C(=O)N[C@@H](CC(=O)O)C(N)=O (stereo in doubt) [listing 2 of 2 here] as the molecule, how does the Selectivity [5] read?
Answer: Its Selectivity is 12000.

Question: Which IC50 (Mu-type opioid receptor [3]) does the source give for CC(C)[C@H](NC(=O)[C@H](CC(=O)O)NC(=O)[C@H](Cc1ccccc1)NC(=O)[C@@H](C)NC(=O)[C@@H](N)Cc1ccc(O)cc1)C(=O)N[C@H](C(=O)NCC(N)=O)C(C)C (stereo in doubt; form 1) [DELTORPHIN C] here?
Answer: Its IC50 is 2890 nM.
